High-throughput results from PubChem.
Sampled rows, rich in hits. Any-hit rate of the full collection: about 1.6%.
PABP FP inh = blocks human PABP binding to poly(A) RNA; P11940; fluorescence polarization; 1% of 290,000 active; calls only at 35 µM; AID 2014;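 also: calls also rest on retests at 20 µM and on dose response follow-up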
RBBP9 inh = human RBBP9 hydrolase inhibition; recombinant RBBP9, FP-Rh probe fluorescence polarization; inhibition, % at 7.94 µM; 0.2% of 220,000 active;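 active = inhibition above the campaign mean of all tested compounds plus 3 SD, cut at about 14% in these data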;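 also: plate controls were DMSO wells with RBBP9 for no effect and wells lacking RBBP9 protein for full effect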
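System: RBBP9 protein / Buffer or medium: Tris/NaCl buffer pH 8.0 with 0.1% Pluronic / Probe or stimulus: Serine-hydrolase probe FP-Rh, 375 nM pre-mixing / Dosing: 7.94 µM single dose, 0.794% DMSO / Times: enzyme-compound preincubation 30 min, then probe labeling 45 min, 25 °C / Technique: fluorescence polarization (mP), excitation 525 nm, emission 598 nm / Replication: singlicate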
TCR-CD3 inh = inhibitors of human TCR-CD3 interaction. TAMRA-labeled TCR probe fluorescence, biochemical. 0.37% of 360,000 active. inhibition, % at 9.4 µM; in the data active = inhibition above about 19%;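 also: recombinant mutant TCR 2C K166C tagged with TAMRA read by polarization; 0% = receptor in buffer alone and 100% = receptor with positive control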
PABP1 MLLE inh = blocks PAM2 peptide binding to the PABP1 MLLE domain; GST-MLLE / FITC-PAM2 fluorescence polarization; inhibition, % at 20 µM; P11940; 0.36% of 360,000 active; in the data active = inhibition above about 35%, passing the limit was not always enough;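 also: plate controls were DMSO wells with GST-MLLE for no effect and wells lacking GST-MLLE protein for full effect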
eIF4H FP inh = inhibitors of RNA binding by human eIF4H; 0.94% of 290,000 active; eIF4H fluorescence polarization binding assay; inhibition, % at 35 µM; Q15056;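 also: calls also rest on retests at 20 µM and on dose response follow-up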
Active calls of the source: *. Unless noted, no rule for the calls is given here.

What do the screens show for `Cc1oc(/N=C/c2ccccc2O)c(C#N)c1C`?
PABP FP inh: active; RBBP9 inh: 4; TCR-CD3 inh: 3; PABP1 MLLE inh: 11; eIF4H FP inh: 79*

Results for COCCNC(=S)N(CCCN(C)C)Cc1cc2cc3c(cc2[nH]c1=O)OCCO3 ?
PABP FP inh: inactive; TCR-CD3 inh: 10; PABP1 MLLE inh: -80; eIF4H FP inh: 10

What do the screens show for `O=S(=O)(NCCNS(=O)(=O)c1cccs1)c1cccs1`?
PABP FP inh: inactive; RBBP9 inh: -7; TCR-CD3 inh: -3; PABP1 MLLE inh: -11; eIF4H FP inh: 5

How did CCOc1ccc(NC(=O)Cn2c(=O)n(CC3CCCO3)c(=O)c3ccccc32)cc1 (stereo not given) do in these assays?
PABP FP inh: inactive; RBBP9 inh: -2; TCR-CD3 inh: 5; PABP1 MLLE inh: -3; eIF4H FP inh: active

What do the screens show for `O=C(/C=C/c1ccco1)Nc1cccc(C(=O)Nc2ccccc2C(=O)O)c1`?
PABP FP inh: active; RBBP9 inh: -20; TCR-CD3 inh: 6; PABP1 MLLE inh: -20; eIF4H FP inh: 89*

Results for C=C(C)C(=O)Nc1cccc(C2=NOC3(C2)C[C@@H](C(N)=O)N(C(=O)c2cc([N+](=O)[O-])cc([N+](=O)[O-])c2)C3)c1 (stereo not given in full) ?
PABP FP inh: inactive; TCR-CD3 inh: -1; PABP1 MLLE inh: -4; eIF4H FP inh: 89

What do the screens show for `CCOc1ccc(NC(=S)c2ccc3ccccc3n2)cc1`?
PABP FP inh: inactive; TCR-CD3 inh: -9; PABP1 MLLE inh: 26; eIF4H FP inh: 5

What do the screens show for `CCOc1ccc(-c2csc(/C(C#N)=C\c3ccc(O)c([N+](=O)[O-])c3)n2)cc1`?
PABP FP inh: inactive; RBBP9 inh: 0; TCR-CD3 inh: -5; PABP1 MLLE inh: -25; eIF4H FP inh: 58*

How did CCOc1ccc(C(=O)CC(Sc2ccc(C)cc2)C(=O)O)cc1 (stereo not given) do in these assays?
PABP FP inh: inactive; RBBP9 inh: 4; TCR-CD3 inh: 5; PABP1 MLLE inh: 35; eIF4H FP inh: 5

How did O=C(NN1C(=O)/C(=C/C=C/c2ccco2)SC1=S)c1ccncc1 do in these assays?
PABP FP inh: active; RBBP9 inh: 6; TCR-CD3 inh: 16; PABP1 MLLE inh: 0; eIF4H FP inh: 84*

What do the screens show for `CCCCCNC(=O)C(CCc1ccccc1)n1c(=O)c(-c2ccccc2)nc2ccccc21` (stereo not given)?
TCR-CD3 inh: 1

How did CN(C(=O)[C@H]1O[C@@H](n2cnc3c(=O)[nH]c(N)nc32)[C@H](O)[C@@H]1O)C1CCCCC1 do in these assays?
TCR-CD3 inh: -3

What do the screens show for `O=C(N[C@H](Cc1ccccc1)C(=O)NC1CCCCC1)[C@H]1O[C@@H](n2ccc(=O)[nH]c2=O)[C@H](O)[C@@H]1O`?
TCR-CD3 inh: 6

What do the screens show for `CCOC(=O)c1cc(CC)sc1/N=C/C1=C(O)CCCC1=O`?
PABP FP inh: active; RBBP9 inh: -1; TCR-CD3 inh: 2; PABP1 MLLE inh: 14; eIF4H FP inh: 72

How did CC1(C)c2ssc(=S)c2-c2ccccc2N1C(=O)c1ccco1 do in these assays?
PABP FP inh: inactive; RBBP9 inh: -6; TCR-CD3 inh: -1; PABP1 MLLE inh: 15; eIF4H FP inh: 4

Results for O=C(C=C1SCCS1)/C=C/c1ccco1 ?
PABP FP inh: active; RBBP9 inh: -5; TCR-CD3 inh: 12; PABP1 MLLE inh: 8; eIF4H FP inh: 90*

How did O=C(Nc1ccc(C(=O)N2CCOCC2)cc1)c1ccc([N+](=O)[O-])cc1 do in these assays?
PABP FP inh: inactive; TCR-CD3 inh: -2; PABP1 MLLE inh: 14; eIF4H FP inh: -16

How did CC[n+]1cc(-c2ccccc2)nc(N2CCOCC2)n1 do in these assays?
PABP FP inh: active; RBBP9 inh: -4; TCR-CD3 inh: -8; PABP1 MLLE inh: -113; eIF4H FP inh: -3

Results for CCN(CC(=O)NCc1ccc(Cl)cc1)C(=O)NCc1ccc(Cl)cc1 ?
PABP FP inh: inactive; TCR-CD3 inh: 3; PABP1 MLLE inh: -2; eIF4H FP inh: -14

How did COC(=O)C1=C(C)N(C)C(=NCC2CC2)NC1c1ccc(Cl)cc1 (stereo not given) do in these assays?
TCR-CD3 inh: 1

How did CC(=O)Oc1ccc2c(c1)Oc1cc(OC(C)=O)ccc1C21OC(=O)c2ccccc21 do in these assays?
PABP FP inh: inactive; RBBP9 inh: 16*; PABP1 MLLE inh: inactive; eIF4H FP inh: 1
